Compounds with a hit are over-represented: about 2.3% of the library has one in this group of screens.
TRPC4 inh: TRPC4 (mouse) channel inhibition; Q9QUQ5; hit rate 0.39% among 300,000; HEK293 TRPC4beta/mu-opioid, DAMGO-evoked Fluo4 calcium flux; active compounds read low; B-score at 10 µM;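 active = B-score over 3 SD under the library average, no early fluorescence shift, positive overall ratio signal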
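Material: HEK293 cells with stable TRPC4beta plus mu-opioid receptor expression; probe or stimulus: DAMGO in two steps, submaximal then maximal; technique: Fluo4 calcium fluorescence by kinetic imaging, 5 s 1 Hz baseline; measure: integrated fluorescence ratio relative to baseline, converted to per-well B score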
TRPC6 activator: mouse TRPC6 channel activation; HEK293-TRPC6 membrane potential dye fluorescence; active compounds read high; B-score at 10 µM; Q61143; hit rate 0.13% among 310,000; AID 2550;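 active = B-score of the integrated fluorescence ratio above library mean plus 3 SD, and starting fluorescence ratio within library mean plus 5 SD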;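 note: higher score means more depolarization so channel activation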
TRPC4 agonist: activators of mouse TRPC4 channel | Q9QUQ5 | HEK293 TRPC4beta/mu-opioid, Fluo4 calcium fluorescence; active compounds read high | B-score at 10 µM | hit rate 0.49% among 310,000 | AID 2237;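 active = B-score above 5 SD of library B-scores, and initial fluorescence ratio not above library mean plus 5 SD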;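 note: positive B-score marks a calcium rise read as TRPC4 activation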
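Material: HEK293 stable line with TRPC4beta plus mu-opioid receptor; technique: Fluo4 calcium-sensitive dye fluorescence, kinetic, 1 Hz baseline; timing: Fluo4 dye loading 45 min at room temperature, 110 s recording; controls: assay buffer as low control, maximal DAMGO as high control; read-out: integrated baseline-normalised fluorescence ratio, converted to per-well B score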
TRPC6 inh: inhibitors of mouse TRPC6 channel | HEK293-TRPC6, membrane potential dye, ACh-evoked depolarization; active compounds read low | B-score at 10 µM | hit rate 1.1% among 310,000;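 active = B-score under library mean minus 3 SD, initial fluorescence not abnormally high, positive integrated signal ratio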;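 note: B-score derived from integrated fluorescence ratio over the kinetic read; more negative B-score means stronger inhibition of depolarization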
TRPC4 potent: TRPC4 (mouse) allosteric potentiation; Q9QUQ5; HEK293 TRPC4beta/mu-opioid, DAMGO EC20, Fluo-4 Ca2+ flux; active compounds read high; B-score at 10 µM; hit rate 0.42% among 310,000;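 active = B-score of calcium response area above 5 SD of library B-scores, with initial fluorescence ratio within 5 SD of library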;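 note: B-score of integrated fluorescence ratio over time as area under calcium response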
Numbers without * were called inactive; i = inactive.

SMILES | TRPC4 inh | TRPC6 activator | TRPC4 agonist | TRPC6 inh | TRPC4 potent
COc1cc(OC)c(OC)cc1CNC(C)C(O)c1ccccc1 (centres undefined) | i | i | i | i | i
CN1CCN(Cc2nc3ccccc3n2C)CC1 | i | i | i | i | 11*
C/C=C(\C)C(=O)OC1C(C)=C2C(C1OC(=O)CCCCC)C(C)(OC(C)=O)CC(OC(=O)CCC)C1(O)C2OC(=O)C1(C)O (centres undefined) | i | i | 71* | -5.8* | i
COc1ccc(Br)cc1CN1CCN(C(=O)Cc2ccccc2)CC1 | -6* | i | i | i | i
C=CCN1CC[C@]23c4c5ccc(O)c4O[C@H]2/C(=N/NC(=O)c2ccccc2)CC[C@@]3(O)[C@H]1C5 | i | i | 49* | i | i
COc1cc(OC)c(OC)cc1CNCCc1cccc(F)c1 | i | i | i | i | i
CCOP(=O)(Cc1cc(C(C)=O)c(C)o1)OCC | i | i | i | i | i
CCN(CC)P(=O)(/C=C(\Cl)c1ccccc1)/C=C(\Cl)c1ccccc1 | i | i | i | i | 17*
O=[N+]([O-])c1ccc(N2CCNCC2)cc1NCC1CCCO1 (centres undefined) | i | i | i | i | i
CCC1=Nc2cc(C(=O)N3CCC4(CC3)OCCO4)ccc2Sc2ccccc21 | i | i | i | i | i
COc1ccc(OC)c(NP(=O)(Oc2ccccc2)Oc2ccccc2)c1 | i | i | i | i | 10*
CC1CCC(NC(=O)CNC(=S)N2CC3CC(C2)c2cccc(=O)n2C3)CC1 (centres undefined) | i | i | i | i | i
CCOc1c(Cl)cc(CNC(C)C(O)c2ccccc2)cc1OC (centres undefined) | -6* | i | i | i | i
CN1CCN(Cc2cc(C(C)(C)C)c(O)c(C(C)(C)C)c2)CC1 | i | i | i | i | 11*
O=c1[nH]c(=O)n(Cc2ccc(F)cc2)c(O)c1C=NCCCO | -5* | i | 57* | i | i
CC1CCCC(C)N1/N=C/c1c[nH]c2ccc(Br)cc12 (centres undefined) | i | i | i | i | 34*
O=c1[nH]c(=O)n(Cc2ccc(F)cc2)c(O)c1C=NCCCn1ccnc1 | i | i | i | i | i
Cc1ccccc1CCNCc1ccc(Br)cc1 | i | i | i | i | i
CCN(CC)c1nc2c(C)cccn2c(=O)c1C=C1C(=O)NC(=O)NC1=O | i | i | i | i | 14*
O=C(NC(=O)N1CCC2(CC1)OCCO2)c1ccc(Cl)cc1 | i | i | i | i | i
CC[C@@H](CO)C1CC2NC3CC4(c5ccccc5N(C)[C@@H]24)C(O)C31 (some centres undefined) | i | i | i | i | i
COc1cccc(CN2CCNCC2)c1OC | i | i | i | i | i
CN1CCN(c2ccc([N+](=O)[O-])c(N)c2)CC1 | i | i | i | i | 10*
CCCCCSc1cc(O)c(C(CNC)C(C)C)cc1OC (centres undefined) | i | i | i | i | i
CC(Cc1ccccc1)/[N+]([O-])=C\c1ccc(C(F)(F)F)cc1 (centres undefined) | i | i | i | i | i
SMILES | TRPC4 inh | TRPC6 activator | TRPC4 agonist | TRPC6 inh | TRPC4 potent
CN1CCC(OC(=O)Cc2ccccc2)CC1 | i | i | i | i | i
CCc1ccc(CN2CCN(Cc3cc(Br)ccc3O)CC2)cc1 | i | i | i | i | i
CNc1cc(N2CCNCC2)ccc1[N+](=O)[O-] | i | i | i | i | 13*
CCOc1cc(CN2CCN(C(=O)Cc3ccccc3)CC2)ccc1OC | i | i | i | i | i
CCNC(=O)C1OC(n2cnc3c(N)ncnc32)C(O)C1O (centres undefined) | i | i | 53* | i | i
CNC(=O)OCCc1n(C)cc[n+]1C | i | i | i | i | i
Cc1ccc(NC(=S)NCCc2cnc[nH]2)cc1C | i | i | 225* | i | i
NNc1n[nH]c(=S)n1N | i | i | i | i | i
Cc1ccc(Cn2nc(C(=O)Nc3ccc(Br)cc3)cc2C)cc1 | i | i | i | i | i
Clc1cc(I)cc(Cl)c1NC1=NCCN1 | i | i | i | i | i
C[N+]1(CCC(C(N)=O)(c2ccccc2)c2ccccc2)CCCCC1 | i | i | i | -9.7* | i
O=C(Cc1ccc(Br)cc1)N1CCN(Cc2ccccc2)CC1 | i | i | i | i | i
O=[N+]([O-])c1cc2c(cc1CNCCc1ccc3c(c1)OCO3)OCO2 | -8* | i | 90* | i | i
Cc1cccc(N=Cc2c(O)n(-c3ccccc3C)c(=O)[nH]c2=O)c1 | i | i | i | i | 24*
O=C(COc1ccccc1)N1CCN(CC2CC=CCC2)CC1 (centres undefined) | i | i | i | i | i
CN1CCN(CC#CCOc2ccc(Cl)cc2)CC1 | i | i | i | i | i
COc1ccc(C(CNC(=O)c2ccc3c(c2)CCC3)N(C)C)cc1 (centres undefined) | i | i | 209* | i | i
Cc1ccc2c(c1)c(=O)c1c3n2CCN(CC2CO2)C3CC1 (centres undefined) | i | i | i | i | i
COc1ccc(Cl)cc1C(=O)C1CCCN(CCO)C1 (centres undefined) | i | i | 70* | i | i
O=c1[nH]c(=O)n(Cc2ccccc2Cl)c(O)c1C=Nc1ccc(F)cc1 | i | i | i | i | i
CCCCc1ncc(CN2CCCC(C(=O)c3ccc(SC)cc3)C2)[nH]1 (centres undefined) | -6* | i | i | i | i
CC(C)CNc1c2c(nc3ccccc13)CCC2 | i | i | i | i | i
CCCCn1c(NC(=O)c2ccc(Br)o2)c(C(=O)OCC)c2nc3ccccc3nc21 | i | 15* | i | i | i
O=[N+]([O-])c1ccc(N2CCNCC2)cc1NCc1ccco1 | i | i | i | i | i
C=CCn1c(O)c(C(C)=NCC2CCCO2)c(=O)[nH]c1=O (centres undefined) | i | i | i | i | i
CCCCn1c(N)c(C(=O)NCCN2CCOCC2)c2nc3ccccc3nc21 | i | i | i | i | i
Cc1ccc2c(c1)C1CN(C)CCC1N2C(=O)c1cccnc1Cl (centres undefined) | i | i | i | i | i
Cc1ccsc1C(=O)C1CCCN(Cc2ccccc2O)C1 (centres undefined) | -6* | i | i | i | i
COc1ccc2[nH]cc(CCN(C)C)c2c1 | i | i | i | i | 19*
